Assay results pooled from the literature.
Protocols differ between the studies behind these lines.
PKM: Pyruvate kinase PKM (PKM, Homo sapiens, UniProt P14618)
SIRT6: NAD-dependent protein deacylase sirtuin-6 (SIRT6, Homo sapiens, UniProt Q8N6T7)
STAT3: Signal transducer and activator of transcription 3 (STAT3, Homo sapiens, UniProt P40763)
HTR6: 5-hydroxytryptamine receptor 6 (HTR6, Homo sapiens, UniProt P50406)
OR5K1: OR5K1 (Homo sapiens, UniProt Q8NHB7)
CDK2: Cyclin-dependent kinase 2 (CDK2, Homo sapiens, UniProt P24941)
OR5K1 A2T/T15M/Y193C: OR5K1 (Homo sapiens, UniProt Q8NHB7, A2T/T15M/Y193C)
HTR7: 5-hydroxytryptamine receptor 7 (HTR7, Homo sapiens, UniProt P34969)

Structure (SMILES)	target	assay	conditions	endpoint	value
Cc1ccc(NS(=O)(=O)c2cc3c(cc2N2CCC(N(C)C)C2)NC(=O)CC3)cc1C (stereo not shown)	PKM	enzyme activity, activator	–	AC50	> 20000 nM
CC(=O)Nc1ccc(C(=O)NOCc2ccccc2)cc1	SIRT6	enzyme activity, inhibitor, fluorescence	–	IC50	218000 nM
C[C@H](NC(=O)CNC(=O)[C@@H]1CCCN1C(=O)[C@@H]1CCCN1C(=O)[C@H](C)NC(=O)[C@H](CCC(N)=O)NC(=O)CNC(=O)[C@@H]1CCCN1C(=O)[C@H](Cc1ccc(O)cc1)NC(=O)[C@H](C)NC(=O)CNC(=O)[C@@H]1CCCN1C(=O)[C@@H]1CCCN1C(=O)[C@H](C)NC(=O)[C@H](CCC(N)=O)NC(=O)CNC(=O)[C@@H]1CCCN1C(=O)[C@H](Cc1ccc(OP(=O)(O)O)cc1)NC(=O)[C@H](C)NC(=O)CN)C(=O)O	STAT3	binding, ITC	pH 7.5	Kd	~40 µM
COc1ccc(Sc2ccc(CONC(=O)c3ccc(C(N)=O)cc3)cc2C(F)(F)F)cc1	SIRT6	enzyme activity, inhibitor, fluorescence	–	IC50	1480 nM
CC1=C(/C=C/C2=CCC[C@]3(C)[C@@H]([C@H](C)CCCC(C)(C)O)CC[C@@H]23)C[C@@H](O)CC1	Oxysterols receptor LXR-beta (NR1H2, Homo sapiens, UniProt P55055)	coactivator recruitment, agonist, TR-FRET	–	EC50	0.01 to 0.1 µM
Nc1nc2c(ncn2[C@@H]2O[C@H](COP(=O)(O)OP(=O)(O)O)[C@@H](OP(=O)(O)OP(=O)(O)O)[C@H]2O)c(=O)[nH]1	icd (Escherichia coli, UniProt P08200)	binding, ITC	–	Kd	132 µM
CCCCN1CCC(COC(=O)c2ccc(N)c(OCF)c2)CC1	HTR6	cell-free assay, radioligand	–	Ki	> 10000 nM
CC(=O)N[C@H](C(=O)N[C@@H](CC(N)=O)C(=O)N[C@@H](CCCCN)C(=O)N1CCC[C@H]1C(=O)N[C@@H](CC(C)C)C(=O)N1CCC[C@H]1C(=O)N1CCC[C@H]1C(=O)N[C@@H](CC(C)C)C(=O)N1CCC[C@H]1C(=O)N[C@H](C(=O)N[C@@H](C)C(N)=O)C(C)C)C(C)C	Tyrosine-protein kinase Fyn, SH3 (FYN, Homo sapiens, UniProt P06241)	binding, ITC	pH 7	Kd	23.9 µM
Cc1cnc(-c2ccc(-c3ccc(NC(=O)Nc4c(F)cc(F)cc4F)cc3F)c3c2C(=O)NC3)[nH]1	Vascular endothelial growth factor receptor 3 (FLT4, Homo sapiens, UniProt P35916)	binding, competition with immobilised ligand	–	Kd	0.016 µM
Cc1cc(NS(=O)(=O)c2ccc3c(c2)CCC(=O)N3)ccc1Cl	PKM	enzyme activity, activator	–	AC50	560 nM
c1cnc2cc3c(cc2n1)[C@@H]1CNC[C@H]3C1	Neuronal acetylcholine receptor subunit alpha-4/beta-2 (Mus musculus, UniProt O70174+Q9ERK7)	ligand displacement, radioligand	cell membranes	Ki	2.99 nM
C=Cc1cnccn1	OR5K1	cAMP, agonist	–	EC50	> 1500 µM
Cc1ccc(NS(=O)(=O)c2cc3c(cc2N[C@H](C)CO)NC(=O)CC3)cc1C	PKM	enzyme activity, activator	–	AC50	880 nM
COc1cccc(OC)c1NS(=O)(=O)c1ccc(N/C=C2\C(=O)Nc3ccc4ncsc4c32)cc1	CDK2	binding	–	Kd	0.179 µM
NCCc1ccc(C(=O)NOCc2ccc(C(F)(F)F)cc2)cc1	SIRT6	enzyme activity, inhibitor, fluorescence	–	IC50	2650 nM
Cc1ccc(NS(=O)(=O)c2cc3c(cc2NC(C)C)NC(=O)CC3)cc1C	PKM	enzyme activity, activator	–	AC50	570 nM
Cc1cnc(C)c(C)n1	OR5K1 A2T/T15M/Y193C	cAMP, agonist	–	EC50	419 µM
N#Cc1ccc(CONC(=O)c2ccc(C(N)=O)cc2)cc1	SIRT6	enzyme activity, inhibitor, fluorescence	–	IC50	11700 nM
CN1C[C@H](CNC(=O)OCc2ccccc2)C[C@@H]2c3cccc4c3c(cn4C)C[C@H]21	HTR7	ligand displacement, radioligand	cell membranes	Ki	16 nM
Cc1nccnc1C	OR5K1	cAMP, agonist	–	EC50	> 1500 µM

Structure (SMILES)	target	assay	conditions	endpoint	value
Cc1cccc(CONC(=O)c2ccc(C(N)=O)cc2)c1	SIRT6	enzyme activity, inhibitor, fluorescence	–	IC50	3940 nM
O=C1CCc2cc(S(=O)(=O)Nc3ccc4ncccc4c3)ccc2N1	PKM	enzyme activity, activator	–	AC50	> 20000 nM
CN(CC(=O)N(Cc1ccc2ccccc2c1)c1ccc(C(=O)O)c(O)c1)S(=O)(=O)c1c(F)c(F)c(F)c(F)c1F	STAT3	ligand displacement, FP	–	Ki	32500 nM
O=C1c2ccccc2CCN1CCCCN1CCN(c2cccc(Cl)c2Cl)CC1	HTR6	ligand displacement, radioligand	–	Ki	544 nM
NC(=O)c1ccc(C(=O)NOCc2ccc(Nc3ccccc3)cc2)cc1	SIRT6	enzyme activity, inhibitor, fluorescence	–	IC50	2610 nM
O=C(Nc1cc(C2CCCCC2)[nH]n1)c1ccc(Br)cc1	CDK2	binding	–	Kd	> 100 µM
CC(C)(C)c1ccc(CONC(=O)c2ccc(C(N)=O)cc2)cc1	SIRT6	enzyme activity, inhibitor, fluorescence	–	IC50	2790 nM
CN1CCN(C2=Nc3cscc3/C(=C/C#N)c3cscc32)CC1	HTR7	ligand displacement, radioligand	cell membranes	Ki	153 nM
Cc1cc(C)c(S(=O)(=O)N(C)CC(=O)N(Cc2ccc3ccccc3c2)c2ccc(C(=O)O)c(O)c2)c(C)c1	STAT3	ligand displacement, FP	–	Ki	27700 nM
CC(=O)N=S(=O)(O)c1ccc(N/C=C2\C(=O)Nc3ccc4ncsc4c32)cc1	CDK2	binding	–	Kd	0.526 µM
Cc1nc2n(c(=O)c1CCN1CCC(c3noc4cc(F)ccc34)CC1)CCCC2O (stereo not shown)	HTR7	ligand displacement, radioligand	cell membranes	Ki	10 nM
Cc1ccc(NS(=O)(=O)c2cc3c(cc2/C=C/c2ccccc2)NC(=O)CO3)cc1C	PKM	enzyme activity, activator	–	AC50	> 20000 nM
CC(C)[C@@H](CC[C@@H](C)[C@H]1CC[C@H]2[C@@H]3[C@H](O)C[C@H]4C[C@@H](NCCCNCCCCNCCCN)CC[C@]4(C)[C@H]3CC[C@]12C)OS(=O)(=O)O	Receptor-type tyrosine-protein phosphatase R (PTPRR, Homo sapiens, UniProt Q15256)	enzyme activity, inhibitor	–	Ki	25000 nM
CC(N)c1ccc(C(=O)NOCc2ccc(C(F)(F)F)cc2)cc1 (stereo not shown)	SIRT6	enzyme activity, inhibitor, fluorescence	–	IC50	2640 nM
CN(C)CCC=C1c2ccccc2CCc2ccccc21	HTR7	ligand displacement, radioligand	cell membranes	Ki	96 nM
CC(C)c1nc2cc(OCCCCN3CCN(c4cccc5c4OCCO5)CC3)ccc2s1	HTR6	cell-free assay, radioligand	–	Ki	2300 nM
CNc1cc2c(cc1S(=O)(=O)Nc1ccc(C)c(C)c1)CCC(=O)N2	PKM	enzyme activity, activator	–	AC50	440 nM
CCc1nccnc1CC	OR5K1 A2T/T15M/Y193C	cAMP, agonist	–	EC50	499 µM
Cc1ccc(NS(=O)(=O)c2cc3c(cc2Cl)CCC(=O)N3)cc1Cl	PKM	enzyme activity, activator	–	AC50	90 nM
Cc1ccc2cccc(N3CCN(CCCCOc4ccc5sc(C(C)C)nc5c4)CC3)c2n1	HTR6	cell-free assay, radioligand	–	Ki	2200 nM
